Source: ChEMBL document CHEMBL4715813, “Allicin-inspired pyridyl disulfides as antimicrobial agents for multidrug-resistant Staphylococcus aureus” (Eur J Med Chem, 2018)
≈ marks a conversion by molar mass, not a printed value. Calls of active or inactive are those of the source. The calls are words filed in the database; no cut-off is given here.

Experiments:
Staphylococcus aureus [1] = test: Antibacterial activity against heterogeneous vancomycin-intermediate Staphylococcus aureus Mu3 ATCC 700698 assessed as inhibition of bacterial growth between 2 and 4 passages at 0.5 times of MIC incubated for 20 hrs by resistant development assay; format: functional, organism-based
Method in brief: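 Serial passage with hVISA Mu3, VISA and VRSA strains grown at 0.5× MIC of agent (± equimolar vancomycin). […] MIC was read visually at each passage.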

Staphylococcus aureus [2] = test: Antibacterial activity against methicillin-resistant Staphylococcus aureus ATCC 43300 assessed as bacterial growth inhibition incubated for 20 hrs by broth dilution method; format: functional
Method in brief: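 Broth microdilution: 0.5 McFarland suspension from an overnight culture, diluted 1:100 in cation-adjusted Mueller Hinton broth (CAMHB), given serial dilutions of test agent for 20 h at 37 °C. MIC is the lowest concentration with no visible growth.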

Staphylococcus aureus [3] = test: Ratio of MBC to MIC against methicillin-resistant Staphylococcus aureus ATCC 43300; format: functional
Method in brief: (§1)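 For MBC, 5 μL from each well was spotted on agar and incubated overnight; MBC is the lowest concentration with no visible growth. Ratio taken as MBC over MIC.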

Acinetobacter baumannii = test: Antibacterial activity against Acinetobacter baumannii ATCC 19606 assessed as zone of inhibition by disc diffusion method; format: functional
Klebsiella pneumoniae = test: Antibacterial activity against multidrug-resistant Klebsiella pneumoniae ATCC 700603 assessed as zone of inhibition by disc diffusion method; format: functional
Staphylococcus aureus [4] = test: Antibacterial activity against vancomycin-resistant Staphylococcus aureus HIP11714 assessed as inhibition of bacterial growth measured between 2 and 4 passages at 0.5 times of MIC incubated for 20 hrs by resistant development assay; format: functional, organism-based
Staphylococcus aureus [5] = test: Induction of intracellular oxidant species generation in Staphylococcus aureus ATCC 25923 after 1 hr by colorimetric based NBT assay; format: functional, organism-based
Method in brief: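 Cells at OD600 1.5 in HBSS mixed with 1 mg/mL aqueous NBT and agent (added from 2 mM stock) or DMSO/water, shaken for 1 h at 37 °C. Stopped with 0.1 M HCl and centrifuged; pellet formazan solubilized in DMSO/KOH/HBSS and read at OD560.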

MDA-MB-231 = test: Cytotoxicity against human MDA-MB-231 cells assessed as reduction in cell viability after 72 hrs by MTT assay; format: cell-based; conditions: MDA-MB-231, 72 h
Method in brief: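 MTT viability: MDA-MB-231 and HepG2 cells (kept in DMEM with 10% FBS) were seeded at 5000/well and allowed to adhere overnight. They were exposed to 0.001–100 μM for 72 h, then given MTT 1 mg/mL in PBS pH 7.4 for 2 h. Formazan was dissolved in DMSO and A570 read. IC50 was taken from dose-response curves.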

Staphylococcus aureus [6] = test: Antibacterial activity against methicillin-susceptible Staphylococcus aureus ATCC 25923 in presence of 0.05% v/v albumin; format: functional
Staphylococcus aureus [7] = test: Bactericidal activity against methicillin-susceptible Staphylococcus aureus ATCC 25923 assessed as bacterial killing incubated for over night; format: functional
Method in brief: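 5 μL from each well was spotted on agar and incubated overnight. MBC was taken as the lowest concentration with no visible growth.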

Staphylococcus aureus [8] = test: Bactericidal activity against Vancomycin-resistant Staphylococcus aureus HIP11714 assessed as bacterial killing incubated for over night; format: functional; method in brief: as §1
Staphylococcus aureus [9] = test: Antibacterial activity against community acquired methicillin-resistant Staphylococcus aureus BAA 1747 assessed as zone of inhibition by disc diffusion method; format: functional
[10] = test system: Staphylococcus epidermidis; test: Antibacterial activity against Staphylococcus epidermidis ATCC 14990 assessed as zone of inhibition by disc diffusion method; format: functional
Staphylococcus aureus [11] = test: Bacteriostatic activity against methicillin-susceptible Staphylococcus aureus ATCC 25923 assessed as reduction in glucose metabolism measured at 0.5 hr interval for 15 hrs by phenol red based microplate reader assay; format: functional, organism-based
Method in brief: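 Glucose acidification: an OD600 1.0 suspension of S. aureus […] in HBSS was mixed with phenol red (70 μM stock) and test agent added from a 2 mM stock. Controls were DMSO vehicle and water. OD560 was read every 0.5 h for 15 h at 37 °C.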

Staphylococcus aureus [12] = test: Bacteriostatic activity against methicillin-susceptible Staphylococcus aureus ATCC 25923 assessed as reduction in colony forming unit at 4 times of MIC measured up to 4 hrs by time kill assay; format: functional, organism-based
Method in brief: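 Time-kill: a 1:100 dilution of 0.5 McFarland S. aureus […] suspension was exposed to 0, 1 and 4× MIC. At 0, 1, 2 and 4 h, samples were serially diluted in PBS and plated on MHA. CFU were counted after 30 h incubation.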

Pseudomonas aeruginosa = test: Antibacterial activity against Pseudomonas aeruginosa ATCC 15422 assessed as zone of inhibition by disc diffusion method; format: functional
Staphylococcus aureus [13] = test: Antibacterial activity against methicillin-susceptible Staphylococcus aureus ATCC 25923 assessed as inhibition of bacterial growth at 1 to 2 times of MIC after 20 hrs; format: functional, organism-based
Staphylococcus aureus [14] = test: Induction of intracellular oxidant species generation in Staphylococcus aureus ATCC 25923 by DCFH-DA dye based fluorescence assay; format: functional, organism-based
Method in brief: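 OD600 1.5 suspension of S. aureus […] in HBSS given agent (from 2 or 10 mM stock), DMSO or water, then DCFH diacetate from a 100 μM stock in DMSO. Intracellular oxidation read by fluorescence (ex 485, em 535 nm).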

Staphylococcus aureus [15] = test: Bacteriostatic activity against methicillin-susceptible Staphylococcus aureus ATCC 25923 assessed as reduction in bacterial metabolism at 0.25 to 1 times of MIC incubated for 1 hr by C12-resazurin dye based fluorescence assay; format: functional, organism-based
Staphylococcus aureus [16] = test: Antibacterial activity against vancomycin-resistant Staphylococcus aureus HIP11714 assessed as bacterial growth inhibition by measuring fold increase in MIC between 5 to 7 passages by broth dilution method; format: functional
Bacillus anthracis = test: Antibacterial activity against Bacillus anthracis Sterne 34F2 assessed as zone of inhibition by disc diffusion method; format: functional
Enterococcus faecium = test: Antibacterial activity against vancomycin-resistant Enterococcus faecium ATCC 700221 assessed as zone of inhibition by disc diffusion method; format: functional
Staphylococcus aureus [17] = test: Antibiofilm activity against methicillin-resistant Staphylococcus aureus assessed as disruption of preformed biofilm at 1 to 5 times of MIC incubated for 20 hrs by crystal violet staining based assay; format: functional, organism-based
Staphylococcus aureus [18] = test: Disruption of membrane potential in Staphylococcus aureus at 3 to 30 uM by DiOC2(3) probe based flow cytometric analysis; format: functional, organism-based; conditions: dose 3-30 µM, TDE = time-dependent effect
Method in brief: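 An overnight S. aureus culture was diluted 1:100 in LB, shaken 2 h at 37 °C, then diluted to a final 1:200. Cells were treated with 3–30 μM, DMSO 2% vehicle or CCCP at 37 °C with shaking. At 15 and 30 min, samples were stained 20 min with DiOC2(3). Flow cytometry used ex 488 nm, green 530/30 and red 585/42, reported as red/green ratio (mean ± SEM).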

Staphylococcus aureus [19] = test: Bactericidal activity against methicillin-resistant Staphylococcus aureus ATCC 43300 assessed as bacterial killing incubated for over night; format: functional; method in brief: as §1
Staphylococcus aureus [20] = test: Ratio of MBC to MIC against heterogeneous vancomycin-intermediate Staphylococcus aureus Mu3 ATCC 700698; format: functional; method in brief: as §1
Staphylococcus aureus [21] = test: Antibacterial activity against methicillin-susceptible Staphylococcus aureus ATCC 25923 in presence of 5% v/v serum; format: functional

CCCCCCCCSSc1ccccn1
Activity (Staphylococcus aureus [1]): Active
MIC (Staphylococcus aureus [2]): 6.25 µM (≈ 1.6 µg/mL)
Ratio (Staphylococcus aureus [3]): >8
diameter of the inhibition zone (DIZ) (Acinetobacter baumannii): 0 mm
diameter of the inhibition zone (DIZ) (Klebsiella pneumoniae): 0 mm
Activity (Staphylococcus aureus [4]): Active
Activity (Staphylococcus aureus [5]): Active
IC50 (MDA-MB-231): 74.9 µM
MIC (Staphylococcus aureus [6]): 12.5 µM
MBC (Staphylococcus aureus [7]): > 50 µM
MBC (Staphylococcus aureus [8]): > 50 µM
diameter of the inhibition zone (DIZ) (Staphylococcus aureus [9]): 30 mm
diameter of the inhibition zone (DIZ) [10]: 46 mm
Activity (Staphylococcus aureus [11]): Active
Activity (Staphylococcus aureus [12]): Active
diameter of the inhibition zone (DIZ) (Pseudomonas aeruginosa): 0 mm
Activity (Staphylococcus aureus [13]): Active
Activity (Staphylococcus aureus [14]): Active
Activity (Staphylococcus aureus [15]): Active
fold change (FC) (Staphylococcus aureus [16]): >2
diameter of the inhibition zone (DIZ) (Bacillus anthracis): 48 mm
diameter of the inhibition zone (DIZ) (Enterococcus faecium): 12 mm
Activity (Staphylococcus aureus [17]): Dose-dependent effect
Activity (Staphylococcus aureus [18]): Tde
MBC (Staphylococcus aureus [19]): > 50 µM
Ratio (Staphylococcus aureus [20]): >4
MIC (Staphylococcus aureus [21]): 25 µM
